Results gathered from unrelated publications.
Observed: enzyme activity
Mode: inhibitor
CDK2 with cyclin A: Cyclin-dependent kinase 2, with cyclin A (CDK2, Homo sapiens, UniProt P24941)
CDK2 with cyclin E: Cyclin-dependent kinase 2, with cyclin E (CDK2, Homo sapiens, UniProt P24941)
CDK2 with cyclin E2: Cyclin-dependent kinase 2, with cyclin E2 (CDK2, Homo sapiens, UniProt P24941)

Nc1nc(NC2CCCCC2)sc1C(=O)c1ccccc1
remaining activity (CDK2 with cyclin A; 10 µM): 5%

COc1cc(Cl)c(C(=O)N[C@@H](CN[C@H]2CC[C@@H](N)CC2)Cc2ccc(C#N)cc2)cc1-c1ccc(CN[C@H](C)c2ccc(C)cc2)o1
remaining activity (CDK2 with cyclin A; 1 µM): 96%

COc1cc(Nc2cnc(C#N)c(O[C@H](C)CN(C)C)n2)ncc1-c1cnn(C)c1
remaining activity (CDK2 with cyclin A; radiometric; 1 µM): 114%

Cc1ccc(Nc2nccc(N(C)c3ccc4c(C)n(C)nc4c3)n2)cc1S(N)(=O)=O
remaining activity (CDK2 with cyclin E; 0.5 µM): 96.4%

FC(F)c1nc2ccccc2n1-c1nc(N2CCOCC2)nc(N2CCOCC2)n1
remaining activity (CDK2 with cyclin A; 10 µM): 77%

CC(C)(C)c1nc2c(s1)c1nc(N)ncc1c1ccc(NS(=O)(=O)c3c(F)cccc3F)c(F)c12
remaining activity (Cyclin-dependent kinase 2, with cyclin E1 (CDK2, Homo sapiens, UniProt P24941); radiometric; 1 µM): 93%

O=C(Nc1cnn(-c2csc(C(=O)NC3COC3)c2)c1)Nc1c(F)cccc1Cl
remaining activity (CDK2 with cyclin E; 5 µM): 94.6%

Cc1cnc(NC2CCOCC2)nc1-n1cnc(C(=O)NC(CN)c2cc(F)cc(Cl)c2)c1 (stereo not shown)
remaining activity (CDK2 with cyclin E; radiometric; 1 µM): 3%

CC(C)(C)c1nc(-c2cccc(NS(=O)(=O)c3c(F)cccc3F)c2F)c(-c2ccnc(N)n2)s1
remaining activity (Cyclin-dependent kinase 2, with cyclin A2 (CDK2, Homo sapiens, UniProt P24941); radiometric; 1 µM): 72%

Cc1sc(C(=O)NC2COC2)cc1-n1cc(NC(=O)Nc2c(F)cccc2Cl)cn1
remaining activity (CDK2 with cyclin E2; 10 µM): 90.8%

Oc1cccc(-c2nc(N3CCOCC3)c3oc4ncccc4c3n2)c1
remaining activity (CDK2 with cyclin A; 10 µM): 94%

O=C(Nc1cnn(-c2csc(C(=O)NC3COC3)c2)c1)Nc1ccccc1Cl
remaining activity (CDK2 with cyclin E2; 5 µM): 107%

CC(C)(O)[C@H]1CC[C@H](Nc2ccc3ncc(-c4cccc(C(F)(F)F)c4)n3n2)CC1
remaining activity (CDK2 with cyclin A; 1 µM): 96.9%
